# Data reported in ChEMBL document CHEMBL4184168, “Anticancer activities of emetine prodrugs that are proteolytically activated by the prostate specific antigen (PSA) and evaluation of in vivo toxicity of emetine derivatives” (Bioorg Med Chem, 2017).
# Calls of active or inactive are those of the source. No cut-off for these calls is given here. *1 amine or outer side, *2 acyl side, *3 side chain or, on linkers, in order; H or OH if unused. Where a SMILES comes first, the peptide text is derived from it. [ ]: non-standard residue; d: D form. The star is where a group is joined. Emetine(N2') = CC[C@H]1CN2CCc3cc(OC)c(OC)cc3[C@@H]2C[C@@H]1C[C@@H]1c2cc(OC)c(OC)cc2CCN1*; PABC = O=C(OCc1ccc(N[*:1])cc1)[*:2]
# How the values were obtained:
# [1] = Toxicity in iv dosed Balb/C mouse; type: organism-based; conditions: in vivo
# Method in brief: (§1)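 Male Balb/c mice, eight weeks old, about 25 g. Single IV bolus of 200 μL, doses ranging from 8 to 100 mg/kg, in 1% DMSO/saline or 10% cremophor/saline; vehicle-only controls. Each dose tested in triplicate. Mice watched for convulsions, death and behaviour after injection to set the maximum tolerated dose.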
# [2] = test system: Mus musculus; assay: Toxicity in Balb/C mouse assessed as change in behavior at >100 mg/kg, iv; type: organism-based; conditions: in vivo; method in brief: as §1
# [3] = test system: Mus musculus; assay: Toxicity in Balb/C mouse assessed as mortality at >100 mg/kg, iv; type: organism-based; conditions: in vivo; method in brief: as §1
# [4] = test system: CWR22R; assay: Antiproliferative activity against human CWR22Rv1 cells expressing PSA after 3 days by MTT assay; type: functional, cell-based; conditions: for IC50: 22Rv1, 72 h
# Method in brief: (§2)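 LNCaP seeded at 5 × 10^3 cells/well; PC3, CWR22Rv1 and MDA-MB-231 at 2.5 × 10^3. The first three were grown in RPMI and MDA-MB-231 in DMEM, each with 10% FBS. After 24 h attachment, cells got final 10, 50, 100, 1000 or 10,000 nM (0.1% DMSO) in eight replicates. Viable cells by MTT on day 0, 3 and 5, A570 corrected at 650 nm. Experiments run at least twice.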
# [5] = biological target: T1, Prostate-specific antigen (Homo sapiens, UniProt P07288); assay: Prodrug activation in human plasma assessed as human PSA mediated emetine formation at 200 uM after 48 hrs by HPLC-MS analysis
# T1 sequence (P07288 whole entry): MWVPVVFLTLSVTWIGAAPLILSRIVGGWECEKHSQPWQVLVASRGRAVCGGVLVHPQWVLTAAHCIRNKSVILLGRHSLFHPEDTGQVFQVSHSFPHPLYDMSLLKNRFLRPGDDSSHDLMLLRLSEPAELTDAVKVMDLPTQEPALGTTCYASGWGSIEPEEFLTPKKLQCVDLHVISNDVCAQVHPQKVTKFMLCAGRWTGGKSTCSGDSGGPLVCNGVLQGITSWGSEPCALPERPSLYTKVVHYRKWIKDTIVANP
# [6] = test system: LNCaP; assay: Antiproliferative activity against human LNCAP cells expressing PSA after 3 days by MTT assay; type: functional, cell-based; conditions: for IC50: 72 h; method in brief: as §2
# [7] = biological target: T1, Prostate-specific antigen; assay: (§3) Prodrug activation in human plasma assessed as human PSA mediated 4-((S)-2-((S)-2-Amino-3-hydroxypropanamido)-4-methylpentanamido)benzyl(R)-1-(((2R,3R,11bS)-3-ethyl-9,10-dimethoxy-1,3,4,6,7,11b-hexahydro-2H-pyrido[2,1-a]isoquinolin-2-yl)methyl)-6,7-dimethoxy-3,4-dihydroisoquinoline-2(1H)-carboxylate formation at 200 uM after 48 hrs by HPLC-MS analysis
# [8] = biological target: T1, Prostate-specific antigen; assay: as §3, with “activation” for “activation in human plasma”, “formation” for “formation at 200 uM after 48 hrs”; conditions: TDE = time-dependent effect
# Method in brief: (§4)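 10 mM DMSO stock diluted to 200 μM final in PSA buffer (50 mM Tris·HCl, 100 mM NaCl, pH 7.4) with purified PSA at 20 μg/mL final and 2% DMSO. Shaken at 37 °C. Aliquots taken at time points, quenched with cold acetonitrile, held on ice, centrifuged, then analysed by reversed-phase C18 HPLC (215/285 nm) and mass spectrometry.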
# [9] = test system: PC-3; assay: Antiproliferative activity against human PC3 cells after 3 days by MTT assay; type: functional, cell-based; conditions: for IC50: PC-3, 72 h; method in brief: as §2
# [10] = Prodrug activation assessed as emetine formation at […] in presence of 10% FBS after 5 days by HPLC-MS analysis; conditions: cattle, 120 h
# Method in brief: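 No enzyme added. 10 mM DMSO stock diluted to 200 μM final (2% DMSO) in PBS, 10% FBS in PBS, or conditioned RPMI (supernatant of LNCaP culture grown to about 95% confluency). Shaken at 37 °C, quenched with cold acetonitrile, centrifuged, supernatant analysed by reversed-phase C18 HPLC (215/285 nm) and ESI-MS.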
# [11] = test system: Mus musculus; assay: Toxicity in Balb/C mouse assessed as convulsion at >25 mg/kg, iv after 1 min; type: organism-based; conditions: in vivo; method in brief: as §1
# [12] = test system: Mus musculus; assay: Toxicity in Balb/C mouse at >100 mg/kg, iv; type: organism-based; conditions: in vivo; method in brief: as §1
# [13] = test system: Mus musculus; assay: Toxicity in Balb/C mouse at 32 mg/kg, iv; type: organism-based; conditions: in vivo
# [14] = test system: Mus musculus; assay: Toxicity in Balb/C mouse at >50 mg/kg, iv; type: organism-based; conditions: in vivo; method in brief: as §1
# [15] = Stability in conditioned media assessed as parent compound remaining at […] after 72 hrs by HPLC-MS analysis; type: physicochemical; conditions: read-out: Stability
# [16] = biological target: T2, Prostate-specific antigen (PSA) (Homo sapiens, UniProt P07288); assay: Stability in PBS buffer assessed as human PSA mediated compound metabolism by measuring parent compound remaining at […] after 72 hrs by HPLC-MS analysis; type: ADME; conditions: read-out: Stability
# T2 sequence (P07288 whole entry): T1 sequence (P07288 whole entry)
# [17] = Stability in PBS buffer assessed as parent compound remaining at […] after 72 hrs by HPLC-MS analysis; type: physicochemical; conditions: read-out: Stability
# [18] = Stability assessed as parent compound remaining at […] in presence of 10% FBS after 72 hrs by HPLC-MS analysis; type: physicochemical; conditions: cattle, read-out: Stability
# [19] = test system: Mus musculus; assay: Toxicity in Balb/C mouse assessed as convulsion at 16 mg/kg, iv up to 1 min; type: organism-based; conditions: in vivo; method in brief: as §1
# [20] = test system: MDA-MB-231; assay: Antiproliferative activity against human MDA-MB-231 cells at 50 to 10000 nM after 3 days by MTT assay; type: functional, cell-based; method in brief: as §2
# [21] = test system: PC-3; assay: Antiproliferative activity against human PC3 cells at 50 to 10000 nM after 3 days by MTT assay; type: functional, cell-based; method in brief: as §2
# [22] = test system: Mus musculus; assay: Toxicity in Balb/C mouse assessed as death at 16 mg/kg, iv up to 1 min; type: organism-based; conditions: in vivo; method in brief: as §1
# [23] = biological target: T1, Prostate-specific antigen; assay: Prodrug activation assessed as human PSA-mediated 4-((S)-1-(L-Alanyl)pyrrolidine-2-carboxamido)benzyl (R)-1-(((2R,3R,11bS)-3-ethyl-9,10-dimethoxy-1,3,4,6,7,11b-hexahydro-2Hpyrido[2,1-a]isoquinolin-2-yl)methyl)-6,7-dimethoxy-3,4-dihydroisoquinoline-2(1H)-carboxylate formation measured over 24 hrs by LC-MS analysis; method in brief: as §4
# [24] = test system: Mus musculus; assay: Toxicity in Balb/C mouse assessed as convulsions at >25 mg/kg, iv; type: organism-based; conditions: in vivo; method in brief: as §1
# [25] = test system: LNCaP; assay: Potency index, ratio of emetine IC50 to compound IC50 for human LNCAP cells expressing PSA; type: functional
structure (smiles),measurement,setting,value
CC[C@H]1CN2CCc3cc(OC)c(OC)cc3[C@@H]2C[C@@H]1C[C@@H]1c2cc(OC)c(OC)cc2CCN1C(=O)CCC(=O)O,MTD,[1],> 100 mg/kg
same,Activity,[2],Non-Toxic
same,Activity,[3],Non-Toxic
CC[C@H]1CN2CCc3cc(OC)c(OC)cc3[C@@H]2C[C@@H]1C[C@@H]1c2cc(OC)c(OC)cc2CCN1C(=O)OCc1ccc(NC(=O)[C@H](CC(C)C)NC(=O)[C@H](CO)NC(=O)[C@H](CCC(N)=O)NC(=O)[C@H](CC(C)C)NC(=O)[C@H](CCCCN)NC(=O)[C@H](CO)NC(=O)[C@H](CO)NC(=O)[C@H](Cc2cnc[nH]2)NC(C)=O)cc1 (Ac-HSSKLQSL[PABC]-{Emetine(N2')}),Activity,[4],Dose-dependent effect
same,IC50,[4],75.8 nM
same,Drug metabolism,[5],Metabolite_Notdetected
same,MTD,[1],25 mg/kg
same,Activity,[6],Dose-dependent effect
same,IC50,[6],59 nM
same,Drug metabolism,[7],Metabolite_Notdetected
same,Drug metabolism,[8],Tde
same,Activity,[9],Dose-dependent effect
same,IC50,[9],538 nM
same,Drug metabolism,[10],Metabolite_Notdetected
same,Activity,[11],Toxic
CC[C@H]1CN2CCc3cc(OC)c(OC)cc3[C@@H]2C[C@@H]1C[C@@H]1c2cc(OC)c(OC)cc2CCN1C(=S)Nc1ccccc1,Activity,[12],Non-Toxic
same,MTD,[1],> 100 mg/kg
same,Activity,[2],Non-Toxic
same,Activity,[3],Non-Toxic
CC[C@H]1CN2CCc3cc(OC)c(OC)cc3[C@@H]2C[C@@H]1C[C@@H]1c2cc(OC)c(OC)cc2CCN1C(=O)/C(C)=C(/C)C(=O)O,Activity,[13],Toxic
CC[C@H]1CN2CCc3cc(OC)c(OC)cc3[C@@H]2C[C@@H]1C[C@@H]1c2cc(OC)c(OC)cc2CCN1C(=O)OCc1ccc(NC(=O)[C@H](CC(C)C)NC(=O)[C@@H](N)CO)cc1,Activity,[14],Toxic
same,MTD,[1],50 mg/kg
same,remaining at 72 h,[15],100%
same,IC50,[6],100 nM
same,remaining at 72 h,[16],100%
same,remaining at 72 h,[17],100%
same,IC50,[9],100 nM
same,remaining at 72 h,[18],100%
CC[C@H]1CN2CCc3cc(OC)c(OC)cc3[C@@H]2C[C@@H]1C[C@H]1NCCc2cc(OC)c(OC)cc21 [EMETINE],IC50,[4],30.8 nM
same,Activity,[19],Toxic
same,Activity,[20],Active
same,MTD,[1],8 mg/kg
same,Activity,[21],Active
same,Activity,[22],Toxic
CC[C@H]1CN2CCc3cc(OC)c(OC)cc3[C@@H]2C[C@@H]1C[C@@H]1c2cc(OC)c(OC)cc2CCN1C(=O)[C@@H]1CCCN1C(=O)[C@H](C)N,Activity,[19],Toxic
same,Activity,[22],Toxic
CC[C@H]1CN2CCc3cc(OC)c(OC)cc3[C@@H]2C[C@@H]1C[C@@H]1c2cc(OC)c(OC)cc2CCN1C(=O)OCc1ccc(NC(=O)[C@@H]2CCCN2C(=O)[C@H](C)NC(=O)[C@H](CCC(N)=O)NC(=O)[C@H](CC(C)C)NC(=O)[C@H](CCCCN)NC(=O)[C@H](CO)NC(=O)[C@H](CO)NC(=O)[C@H](Cc2cnc[nH]2)NC(C)=O)cc1 (Ac-HSSKLQAP[PABC]-{Emetine(N2')}),Drug metabolism,[23],Metabolite_Notdetected
same,Activity,[20],Active
same,Activity,[24],Toxic
same,Activity,[21],Active
same,Ratio IC50,[25],24
